According to ChEMBL document CHEMBL3407339, “A novel series of thiazolyl-pyrazoline derivatives: synthesis and evaluation of antifungal activity, cytotoxicity and genotoxicity” (Eur J Med Chem, 2015):
Converted amounts (≈) assume the structure as drawn.

Legend:
Salmonella typhimurium [1] = test: Mutagenicity in Salmonella typhimurium TA100 at 1.25 mg/ml after 48 hrs by AMES MPF assay in absence of Sprague-Dawley rat liver microsomal S9 fraction relative to baseline; type: toxicity, organism-based; conditions: salmonella enterica subsp. enterica serovar typhimurium
In short: (§1)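 Ames MPF fluctuation test with TA98/TA100. Overnight cultures (37 °C, 14–16 h) mixed with exposure medium; ±Aroclor-1254-induced rat liver S9 (final 4.5% v/v). Compounds in DMSO, 0.156–5 mg/mL. 90 min exposure at 37 °C, then indicator medium; 48 wells per concentration, 48 h at 37 °C, in triplicate. Yellow wells counted; fold induction over baseline (mean + 1 SD of zero-dose control).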

Salmonella typhimurium [2] = test: Mutagenicity in Salmonella typhimurium TA98 at 1.25 mg/ml after 48 hrs by AMES MPF assay in absence of Sprague-Dawley rat liver microsomal S9 fraction relative to baseline; type: toxicity, organism-based; conditions: salmonella enterica subsp. enterica serovar typhimurium; in short: as §1
Pichia kudriavzevii = test: Antifungal activity against Candida krusei NRLL Y 7179 after 48 hrs by broth microdilution assay; type: functional; conditions: NRLL Y 7179, 48 h
In short: (§2)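 Broth microdilution of DMSO stocks serially diluted in sterile water (4 to 0.0039 mg/mL). Yeasts grown on SDA at 37 °C for 24 h, suspended in double-strength PDB at 10⁵ spores/mL. Incubated at 37 °C for 48 h, then sprayed with 0.5% aqueous TTC. MIC = lowest concentration inhibiting visible growth. Ketoconazole reference.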

Salmonella typhimurium [3] = test: Mutagenicity in Salmonella typhimurium TA100 at 1.25 mg/ml after 48 hrs by AMES MPF assay in presence of Sprague-Dawley rat liver microsomal S9 fraction relative to baseline; type: toxicity, organism-based; conditions: salmonella enterica subsp. enterica serovar typhimurium; in short: as §1
Salmonella typhimurium [4] = test: Mutagenicity in Salmonella typhimurium TA98 at 0.625 mg/ml after 48 hrs by AMES MPF assay in absence of Sprague-Dawley rat liver microsomal S9 fraction relative to baseline; type: toxicity, organism-based; conditions: salmonella enterica subsp. enterica serovar typhimurium; in short: as §1
Salmonella typhimurium [5] = test: Mutagenicity in Salmonella typhimurium TA100 at 2.5 mg/ml after 48 hrs by AMES MPF assay in absence of Sprague-Dawley rat liver microsomal S9 fraction relative to baseline; type: toxicity, organism-based; conditions: salmonella enterica subsp. enterica serovar typhimurium; in short: as §1
Salmonella typhimurium [6] = test: Mutagenicity in Salmonella typhimurium TA100 at 0.156 mg/ml after 48 hrs by AMES MPF assay in presence of Sprague-Dawley rat liver microsomal S9 fraction relative to baseline; type: toxicity, organism-based; conditions: salmonella enterica subsp. enterica serovar typhimurium; in short: as §1
Salmonella typhimurium [7] = test: Mutagenicity in Salmonella typhimurium TA100 at 5 mg/ml after 48 hrs by AMES MPF assay in presence of Sprague-Dawley rat liver microsomal S9 fraction relative to baseline; type: toxicity, organism-based; conditions: salmonella enterica subsp. enterica serovar typhimurium; in short: as §1
Candida tropicalis = test: Antifungal activity against Candida tropicalis NRLL Y 12968 after 48 hrs by broth microdilution assay; type: functional; conditions: NRLL Y 12968, 48 h; in short: as §2
Salmonella typhimurium [8] = test: Mutagenicity in Salmonella typhimurium TA98 at 5 mg/ml after 48 hrs by AMES MPF assay in presence of Sprague-Dawley rat liver microsomal S9 fraction relative to baseline; type: toxicity, organism-based; conditions: salmonella enterica subsp. enterica serovar typhimurium; in short: as §1
Salmonella typhimurium [9] = test: Mutagenicity in Salmonella typhimurium TA98 at 5 mg/ml after 48 hrs by AMES MPF assay in absence of Sprague-Dawley rat liver microsomal S9 fraction relative to baseline; type: toxicity, organism-based; conditions: salmonella enterica subsp. enterica serovar typhimurium; in short: as §1
Salmonella typhimurium [10] = test: Mutagenicity in Salmonella typhimurium TA98 at 0.625 mg/ml after 48 hrs by AMES MPF assay in presence of Sprague-Dawley rat liver microsomal S9 fraction relative to baseline; type: toxicity, organism-based; conditions: salmonella enterica subsp. enterica serovar typhimurium; in short: as §1
Salmonella typhimurium [11] = test: Mutagenicity in Salmonella typhimurium TA100 at 0.3125 mg/ml after 48 hrs by AMES MPF assay in presence of Sprague-Dawley rat liver microsomal S9 fraction relative to baseline; type: toxicity, organism-based; conditions: salmonella enterica subsp. enterica serovar typhimurium; in short: as §1
Salmonella typhimurium [12] = test: Mutagenicity in Salmonella typhimurium TA98 at 0.3125 mg/ml after 48 hrs by AMES MPF assay in presence of Sprague-Dawley rat liver microsomal S9 fraction relative to baseline; type: toxicity, organism-based; conditions: salmonella enterica subsp. enterica serovar typhimurium; in short: as §1
Salmonella typhimurium [13] = test: Mutagenicity in Salmonella typhimurium TA100 at 5 mg/ml after 48 hrs by AMES MPF assay in absence of Sprague-Dawley rat liver microsomal S9 fraction relative to baseline; type: toxicity, organism-based; conditions: salmonella enterica subsp. enterica serovar typhimurium; in short: as §1
Salmonella typhimurium [14] = test: Mutagenicity in Salmonella typhimurium TA100 at 0.156 mg/ml after 48 hrs by AMES MPF assay in absence of Sprague-Dawley rat liver microsomal S9 fraction relative to baseline; type: toxicity, organism-based; conditions: salmonella enterica subsp. enterica serovar typhimurium; in short: as §1
A549 = test: Antiproliferative activity against human A549 cells after 24 hrs by XTT assay; type: functional, cell-based; conditions: A549, 24 h
In short: (§3)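 A549 cells in RPMI and NIH/3T3 cells in DMEM, each with fetal calf serum, antibiotics and 7.5% NaHCO₃, at 37 °C, 5% CO₂. Seeded at 20,000 cells/well, 24 h, then compounds added in medium at 500–3.9 doses (final DMSO <0.1%) for 24 h. XTT read after 3 h at 480 nm (ref 680 nm). IC₅₀ by non-linear regression; triplicates; cisplatin control.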

[15] = Cytotoxicity against mouse NIH/3T3 cells after 24 hrs by XTT assay; type: cell-based; conditions: NIH3T3, 24 h; in short: as §3
Salmonella typhimurium [16] = test: Mutagenicity in Salmonella typhimurium TA98 at 0.3125 mg/ml after 48 hrs by AMES MPF assay in absence of Sprague-Dawley rat liver microsomal S9 fraction relative to baseline; type: toxicity, organism-based; conditions: salmonella enterica subsp. enterica serovar typhimurium; in short: as §1
Salmonella typhimurium [17] = test: Mutagenicity in Salmonella typhimurium TA100 at 0.3125 mg/ml after 48 hrs by AMES MPF assay in absence of Sprague-Dawley rat liver microsomal S9 fraction relative to baseline; type: toxicity, organism-based; conditions: salmonella enterica subsp. enterica serovar typhimurium; in short: as §1
Aspergillus niger = test: Antifungal activity against Aspergillus niger ATCC 1094 after 72 hrs by broth microdilution assay; type: functional; conditions: ATCC 1094, 72 h
In short: (§4)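 Compounds dissolved in DMSO, diluted in sterile distilled water from 4 to 0.0039 mg/mL. Molds grown on PDA at 25 °C for 5 days, suspended in double-strength PDB at 10⁵ spores/mL. Incubated at 25 °C for 72 h; mycelial growth read under stereo microscope. MIC = lowest concentration inhibiting visible growth. Ketoconazole reference.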

Salmonella typhimurium [18] = test: Mutagenicity in Salmonella typhimurium TA98 at 0.156 mg/ml after 48 hrs by AMES MPF assay in presence of Sprague-Dawley rat liver microsomal S9 fraction relative to baseline; type: toxicity, organism-based; conditions: salmonella enterica subsp. enterica serovar typhimurium; in short: as §1
Candida parapsilosis = test: Antifungal activity against Candida parapsilosis NRLL Y 12696 after 48 hrs by broth microdilution assay; type: functional; conditions: Lodderomyces parapsilosis, NRLL Y 12696, 48 h; in short: as §2
Fusarium solani = test: Antifungal activity against Fusarium solani NRRL 13414 after 72 hrs by broth microdilution assay; type: functional; conditions: NRRL 13414, 72 h; in short: as §4
Salmonella typhimurium [19] = test: Mutagenicity in Salmonella typhimurium TA100 at 2.5 mg/ml after 48 hrs by AMES MPF assay in presence of Sprague-Dawley rat liver microsomal S9 fraction relative to baseline; type: toxicity, organism-based; conditions: salmonella enterica subsp. enterica serovar typhimurium; in short: as §1
Aspergillus parasiticus = test: Antifungal activity against Aspergillus parasiticus NRRL 465 after 72 hrs by broth microdilution assay; type: functional; conditions: NRRL 465, 72 h; in short: as §4
Salmonella typhimurium [20] = test: Mutagenicity in Salmonella typhimurium TA98 at 2.5 mg/ml after 48 hrs by AMES MPF assay in absence of Sprague-Dawley rat liver microsomal S9 fraction relative to baseline; type: toxicity, organism-based; conditions: salmonella enterica subsp. enterica serovar typhimurium; in short: as §1
Salmonella typhimurium [21] = test: Mutagenicity in Salmonella typhimurium TA100 at 0.625 mg/ml after 48 hrs by AMES MPF assay in presence of Sprague-Dawley rat liver microsomal S9 fraction relative to baseline; type: toxicity, organism-based; conditions: salmonella enterica subsp. enterica serovar typhimurium; in short: as §1
Salmonella typhimurium [22] = test: Mutagenicity in Salmonella typhimurium TA100 at 0.625 mg/ml after 48 hrs by AMES MPF assay in absence of Sprague-Dawley rat liver microsomal S9 fraction relative to baseline; type: toxicity, organism-based; conditions: salmonella enterica subsp. enterica serovar typhimurium; in short: as §1
Candida albicans = test: Antifungal activity against Candida albicans ATCC 90028 after 48 hrs by broth microdilution assay; type: functional; conditions: ATCC 90028, 48 h; in short: as §2
Salmonella typhimurium [23] = test: Mutagenicity in Salmonella typhimurium TA98 at 0.156 mg/ml after 48 hrs by AMES MPF assay in absence of Sprague-Dawley rat liver microsomal S9 fraction relative to baseline; type: toxicity, organism-based; conditions: salmonella enterica subsp. enterica serovar typhimurium; in short: as §1
Salmonella typhimurium [24] = test: Mutagenicity in Salmonella typhimurium TA98 at 2.5 mg/ml after 48 hrs by AMES MPF assay in presence of Sprague-Dawley rat liver microsomal S9 fraction relative to baseline; type: toxicity, organism-based; conditions: salmonella enterica subsp. enterica serovar typhimurium; in short: as §1
Aspergillus flavus = test: Antifungal activity against Aspergillus flavus NRRL 980 after 72 hrs by broth microdilution assay; type: functional; conditions: NRRL 980, 72 h; in short: as §4
Nakaseomyces glabratus = test: Antifungal activity against Candida glabrata clinical isolate after 48 hrs by broth microdilution assay; type: functional; in short: as §2
Salmonella typhimurium [25] = test: Mutagenicity in Salmonella typhimurium TA98 at 1.25 mg/ml after 48 hrs by AMES MPF assay in presence of Sprague-Dawley rat liver microsomal S9 fraction relative to baseline; type: toxicity, organism-based; conditions: salmonella enterica subsp. enterica serovar typhimurium; in short: as §1
[Candida] zeylanoides = Antifungal activity against Candida zeylanoides NRLL Y 1774 after 48 hrs by broth microdilution assay; type: functional; conditions: Dujonia zeylanoides, NRLL Y 1774, 48 h; in short: as §2

Compound	fold change (FC) (Salmonella typhimurium [1])	fold change (FC) (Salmonella typhimurium [2])	MIC (Pichia kudriavzevii)	fold change (FC) (Salmonella typhimurium [3])	fold change (FC) (Salmonella typhimurium [4])	fold change (FC) (Salmonella typhimurium [5])	fold change (FC) (Salmonella typhimurium [6])	fold change (FC) (Salmonella typhimurium [7])	MIC (Candida tropicalis)	fold change (FC) (Salmonella typhimurium [8])	fold change (FC) (Salmonella typhimurium [9])	fold change (FC) (Salmonella typhimurium [10])	fold change (FC) (Salmonella typhimurium [11])	fold change (FC) (Salmonella typhimurium [12])	fold change (FC) (Salmonella typhimurium [13])	fold change (FC) (Salmonella typhimurium [14])	IC50 (A549)	IC50 [15]	fold change (FC) (Salmonella typhimurium [16])	fold change (FC) (Salmonella typhimurium [17])	further results
Fc1ccc(C2CC(c3ccc(Cl)s3)=NN2c2nc(-c3ccccc3)cs2)cc1 (configuration not stated)	1.28	0	250 mg/L (≈ 568 µM)	4.62	0.67	2.88	1.85	4.38	250 mg/L (≈ 568 µM)	0.41	0.67	1.08	3.23	0.68	0.96	0	> 500 mg/L	> 500 mg/L	0	0.32	MIC (Aspergillus niger): 250 mg/L (≈ 568 µM); fold change (FC) (Salmonella typhimurium [18]): 1.63; MIC (Candida parapsilosis): 250 mg/L (≈ 568 µM); MIC (Fusarium solani): 250 mg/L (≈ 568 µM); fold change (FC) (Salmonella typhimurium [19]): 3.46; MIC (Aspergillus parasiticus): 250 mg/L (≈ 568 µM); fold change (FC) (Salmonella typhimurium [20]): 0; fold change (FC) (Salmonella typhimurium [21]): 2.77; fold change (FC) (Salmonella typhimurium [22]): 0.96; MIC (Candida albicans): 250 mg/L (≈ 568 µM); fold change (FC) (Salmonella typhimurium [23]): 0; fold change (FC) (Salmonella typhimurium [24]): 0.27; MIC (Aspergillus flavus): 125 mg/L (≈ 284 µM); MIC (Nakaseomyces glabratus): 125 mg/L (≈ 284 µM); fold change (FC) (Salmonella typhimurium [25]): 0.68; MIC ([Candida] zeylanoides): 250 mg/L (≈ 568 µM)
Fc1ccc(C2CC(c3ccc(Cl)s3)=NN2c2nc(-c3ccc(Cl)cc3)cs2)cc1 (configuration not stated)	0.33	0.67	250 mg/L (≈ 527 µM)	3.69	0	1	3.23	3.92	250 mg/L (≈ 527 µM)	0.81	1	0.95	3.92	0.81	0.33	1.67	125 mg/L (≈ 263 µM)	> 500 mg/L	0	0.67	MIC (Aspergillus niger): 250 mg/L (≈ 527 µM); fold change (FC) (Salmonella typhimurium [18]): 0.68; MIC (Candida parapsilosis): 250 mg/L (≈ 527 µM); MIC (Fusarium solani): 250 mg/L (≈ 527 µM); fold change (FC) (Salmonella typhimurium [19]): 3; MIC (Aspergillus parasiticus): 250 mg/L (≈ 527 µM); fold change (FC) (Salmonella typhimurium [20]): 0.67; fold change (FC) (Salmonella typhimurium [21]): 3.46; fold change (FC) (Salmonella typhimurium [22]): 0.33; MIC (Candida albicans): 250 mg/L (≈ 527 µM); fold change (FC) (Salmonella typhimurium [23]): 0; fold change (FC) (Salmonella typhimurium [24]): 0.54; MIC (Aspergillus flavus): 125 mg/L (≈ 263 µM); MIC (Nakaseomyces glabratus): 125 mg/L (≈ 263 µM); fold change (FC) (Salmonella typhimurium [25]): 0.81; MIC ([Candida] zeylanoides): 250 mg/L (≈ 527 µM)
